One assay deals with T1, Polyamine oxidase 1 (Zea mays, UniProt O64411).
T1 sequence (O64411 whole entry): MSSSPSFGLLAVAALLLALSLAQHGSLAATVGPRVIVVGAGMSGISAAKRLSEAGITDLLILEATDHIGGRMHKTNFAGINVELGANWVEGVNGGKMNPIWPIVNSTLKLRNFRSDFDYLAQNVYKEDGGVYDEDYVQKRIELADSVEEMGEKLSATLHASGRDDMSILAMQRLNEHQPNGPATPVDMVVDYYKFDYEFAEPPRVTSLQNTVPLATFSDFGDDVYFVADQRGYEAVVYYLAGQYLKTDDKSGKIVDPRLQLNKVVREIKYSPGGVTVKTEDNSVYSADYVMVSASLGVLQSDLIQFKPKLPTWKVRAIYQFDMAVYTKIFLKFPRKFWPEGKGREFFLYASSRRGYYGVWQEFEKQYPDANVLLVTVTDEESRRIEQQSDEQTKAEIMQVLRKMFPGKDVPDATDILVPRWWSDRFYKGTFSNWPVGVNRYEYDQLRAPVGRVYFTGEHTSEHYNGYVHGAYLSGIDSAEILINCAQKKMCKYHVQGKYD
The assay is described as follows: Inhibition of maize PAO at pH 6.5 by spectrophotometry-based Dixon plot method. The gist of the method:
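H₂O₂ was detected by peroxidase-coupled 4-aminoantipyrine/3,5-dichloro-2-hydroxybenzenesulfonate adduct at 515 nm. Ki was obtained by the Dixon method. Mean of three experiments, each in duplicate.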

Assay [1] has as its system HeLa. Kind of assay: Antiproliferative activity against human HeLa cells at 1 uM after 48 hrs by MTT assay. Type of assay: functional, cell-based. The gist of the method:
(§1)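 Cells seeded at 2.5 × 10³ cells/well in DMEM with 10% FBS and allowed to adhere. They were then exposed to the test compound (0.1-10 μM) for 24, 48, 72 and 96 h. MTT reduction was read at 550 nm, and viability was taken as OD treated / OD untreated control × 100. At least three independent experiments, compared by two-way ANOVA.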

In assay [2] the test system is HeLa. The assay is described as follows: Antiproliferative activity against human HeLa cells at 1 uM after 72 hrs by MTT assay. It is filed as functional, cell-based. The gist of the method:
as §1
On the technique in general: Formazan colour is commonly taken as a measure of viable cells.

The subject of assay [3] is HeLa. The assay is described as follows: Antiproliferative activity against human HeLa cells at 1 uM after 96 hrs by MTT assay. Type of assay: functional, cell-based. The gist of the method: as §1
Assay [4] concerns U-373MG ATCC. Kind of assay: Antiproliferative activity against human U373MG cells at 1 uM after 48 hrs by MTT assay. It is filed as functional, cell-based. In a few lines: as §1
For assay [5], the system named is U-373MG ATCC. The assay is described as follows: Antiproliferative activity against human U373MG cells at 1 uM after 72 hrs by MTT assay. Type of assay: functional, cell-based. The gist of the method: as §1
For assay [6], the system named is U-373MG ATCC. Kind of assay: Antiproliferative activity against human U373MG cells at 1 uM after 96 hrs by MTT assay. It is filed as functional, cell-based. In a few lines:
as §1

Assay [7] concerns HeLa. Kind of assay: Cytostatic activity in human HeLa cells at 1 uM after 48 hrs by trypan blue assay. Type of assay: functional, cell-based. In a few lines: (§2)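 Cells seeded in DMEM with 10% FBS at 2.5 × 10³ cells/well and allowed to adhere. They were then incubated with or without 1 μM compound for 0, 24, 48, 72 and 96 h. Trypan blue exclusion was used: unstained cells were counted twice in a Neubauer chamber, in duplicate, and reported as living cell number (×10⁷). At least three independent runs, with two-way ANOVA against control.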

Assay [8] relates to HeLa. The assay is described as follows: Cytostatic activity in human HeLa cells at 1 uM after 72 hrs by trypan blue assay. Type of assay: functional, cell-based. In a few lines: as §2
For assay [9], the system named is HeLa. The assay is described as follows: Cytostatic activity in human HeLa cells at 1 uM after 96 hrs by trypan blue assay. Type of assay: functional, cell-based. In a few lines: as §2
The subject of assay [10] is U373 MG. Kind of assay: Cytostatic activity in human U373MG cells at 1 uM after 48 hrs by trypan blue assay. It is filed as functional, cell-based. The note with it: U-373MG ATCC. The gist of the method: as §2
The test system of assay [11] is U373 MG. The assay is described as follows: Cytostatic activity in human U373MG cells at 1 uM after 72 hrs by trypan blue assay. The following applies: U-373MG ATCC. It is filed as functional, cell-based. The gist of the method:
as §2

Assay [12] concerns U373 MG. Kind of assay: Cytostatic activity in human U373MG cells at 1 uM after 96 hrs by trypan blue assay. Type of assay: functional, cell-based. The following applies: U-373MG ATCC. In a few lines:
as §2

For assay [13], the system named is HeLa. The assay is described as follows: Cytotoxicity against human HeLa cells at 10 uM after 24 to 96 hrs by MTT assay. It is filed as functional, cell-based. In a few lines: as §1
Assay [14] concerns U-373MG ATCC. The assay is described as follows: Cytotoxicity against human U373MG cells at 10 uM after 24 to 96 hrs by MTT assay. Type of assay: functional, cell-based. The gist of the method: as §1

Calls of active or inactive are those of the source. The calls are words filed in the database; no cut-off is given here.

Here are results for 24 compounds from ChEMBL document CHEMBL1158478, “Synthesis and biological evaluation of guanidino compounds endowed with subnanomolar affinity as competitive inhibitors of maize polyamine oxidase” (J Med Chem, 2009).

Turning to `NC(N)=NCCCCCCCCNCCCCCCCCN=C(N)NCc1ccccc1`, the affinity on Polyamine oxidase 1 corresponds to a Ki of 1 nM. Turning to `C/C=C/CNC(=N)NCCCCCCCCNCCCCCCCCNC(=N)N`, the Ki (as a rule, the equilibrium dissociation constant of an inhibitor or competing ligand from its target) at Polyamine oxidase 1 worked out at 1.1 nM. As to `C=C(C)CCNC(N)=NCCCCCCCCNCCCCCCCCN=C(N)N`, on Polyamine oxidase 1, the affinity corresponds to a Ki of 0.5 nM.

With `CC(C)=CCNC(=N)NCCCCCN`, the inhibitory constant (Ki) on Polyamine oxidase 1 stood at 10 nM. For the compound `CC(C)=CCNC(=N)NCCCNCCCN`, at Polyamine oxidase 1, affinity was put at a Ki of 1210 nM. With `N=C(N)NCCCCN` [AGMATINE], the affinity at Polyamine oxidase 1, expressed as Ki, was 3000 nM. `N=C(NCCCCCN)NCCC1CCCCC1` came in with a Ki at Polyamine oxidase 1 of 1720 nM. Compound `C=CCNC(=N)NCCCCN` showed a Ki on Polyamine oxidase 1 of 130 nM. Regarding `N=C(N)NCCCCCCCCNCCCCCCCCNC(=N)N` [IMINOCTADIENE], the inhibitory constant (Ki) on Polyamine oxidase 1 amounted to 7.5 nM. The compound `CC(C)=CCNC(=N)NCCCCN` yielded a Ki on Polyamine oxidase 1 of 15 nM. Still for that read-out and setting: next, `CC(C)=CCNC(=N)NCCCCCCN`: 22 nM; `NCCCCCN=C(N)NCC1CC1`: 2580 nM.

On Polyamine oxidase 1, `C#CCNC(=N)NCCCCN` came in with a Ki of 250 nM. In the case of `CC(C)=CCN=C(N)NCCCCN=C(N)NCC=C(C)C`, the affinity on Polyamine oxidase 1, expressed as Ki, was 1500 nM. In the case of `N=C(N)NCCCCCCCCNCCCCCCCCNC(=N)NCC1CC1`, the Ki at Polyamine oxidase 1 was found to be 0.08 nM. The result in the assay on HeLa [1], with HeLa [2], in the assay with HeLa [3], with U-373MG ATCC [4], in the assay on U-373MG ATCC [5] and with U-373MG ATCC [6] was Active. The outcome in the assay with HeLa [7], in the assay with HeLa [8], in the assay on HeLa [9], in the assay on U373 MG [10], with U373 MG [11] and in the assay with U373 MG [12] was Active. Also, the result in the assay with HeLa [13] and in the assay with U-373MG ATCC [14] was Active.

For the compound `CC(C)=CCNC(N)=NCCCCN=C(N)N`, the Ki on Polyamine oxidase 1 was found to be 700 nM.

For `COc1cccc(CNC(N)=NCCCCCN)c1`, on Polyamine oxidase 1, the affinity, expressed as Ki, was 1150 nM. In the case of `NCCCCCCCCN` [DIAMINOOCTANE], the inhibition constant (Ki) at Polyamine oxidase 1 amounted to 300 nM. `CC(C)=CCNC(N)=Nc1ccc(CN)cc1` gave a Ki on Polyamine oxidase 1 of 18000 nM. The compound `NCCCCCN=C(N)NC/C=C/c1ccccc1` yielded a Ki on Polyamine oxidase 1 of 1530 nM.

Compound `NCCCCN=C(N)Nc1ccc(F)cc1` showed a Ki on Polyamine oxidase 1 of 630 nM. At Polyamine oxidase 1, `CC(C)=CCNC(N)=NCCCCCCCCNCCCCCCCCN=C(N)N` returned an inhibition constant (Ki) of 3 nM.

`CC(C)=CCN=C(N)NCCCCCCCCNCCCCCCCCN=C(N)NCC=C(C)C` showed a Ki on Polyamine oxidase 1 of 1.7 nM.

Regarding `C#CCNC(N)=NCCCCCCCCNCCCCCCCCN=C(N)N`, the Ki on Polyamine oxidase 1 was determined as 0.7 nM.
